Assay outcomes: PubChem, Sanford-Burnham Center for Chemical Genomics
Not all results are given here.
Apaf1 activ: activators of human Apaf-1 apoptosome, primary screen, biochemical, DEVD-Rh110 fluorescence, uHTS. Apaf-1 apoptosome caspase-3 activation; hits give low values. activity change, negative = activation, % at 20 µM. actives 0.31% (n = 330,000);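 active = activity change at or below -40% at 20 µM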
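System: Reconstituted apoptosome of Apaf-1, cytochrome c, caspase-9, procaspase-3 | Reagent: dATP, cytochrome c, and (Z-DEVD)2-Rh110 caspase-3 substrate | Times: 30 min compound preincubation and 50 min reaction, both room temperature | Detection: Caspase-3-released Rh110 fluorescence, 540 nm emission, 480 nm excitation | Measure: Caspase-3 activity via Apaf-1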
Rh110 interf act: Rh110 fluorescence interference by putative Apaf-1 activators, confirmation, artefact control for Apaf-1 activator project, biochemical, 20 µM. shares compounds with Apaf1 activ. quenched caspase reaction, Ex480/Em540. fluorescence interference (activity change), % at 20 µM, hits read low. 980 tested, under 10 active. AID 504616, 2011;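 active = mean activity change at or below -40% when tested at 20 µM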
Apaf-1 act conf2: Apaf-1 activators, single-dose retest, confirmation, biochemical, fluorescence, DEVD-Rh110, 20 µM | shares compounds with Apaf1 activ | reconstituted apoptosome caspase-3 activity; hits give low values | activity change, negative = activation, % at 20 µM | actives 5% (n = 980);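 active = mean activity change at or below -40%, meaning activation of 40% or more, at 20 µM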
Hits are given with their value.

Screening Cc1ccc2c(c1)C(O)(C1COC(C)(C)CC1=O)C(=O)N2C (centres undefined) returned Apaf1 activ -573.3, Rh110 interf act inactive and Apaf-1 act conf2 inactive.
`CC(C)CCC(C)N=Cc1c(O)n(Cc2ccccc2)c(=O)c2ccccc12` (centres undefined) gave Apaf1 activ inactive.
For CC(=O)N1CCc2c(sc(NC(=O)C3CC3)c2-c2nc3ccccc3s2)C1 the results were Apaf1 activ inactive.
Screening COc1ccc(C(=O)C(Sc2nnc(C)c(=O)[nH]2)c2ccc(OC)cc2)cc1 (centres undefined) returned Apaf1 activ -114, Rh110 interf act inactive and Apaf-1 act conf2 inactive.
Screening C#CCOCCOCCOCCNc1nc(N2CCOCC2)nc(N2CCN(C(=O)CCCCCCCCCCNC(=O)[C@H]([C@@H](C)CC)n3cc(CCCCN=C(N)N)nn3)CC2)n1 returned Apaf1 activ inactive.
Cc1cccc(-n2c(N)c(C(=O)NCCN3CCOCC3)c3nc4ccccc4nc32)c1 was read as Apaf1 activ inactive.
Screening CC(=O)O[C@]1(C(C)=O)CC[C@H]2[C@@H]3C[C@H](C)C4=CC(=O)CC[C@]4(C)[C@H]3CC[C@@]21C returned Apaf1 activ inactive.
Cc1ccc(C(=O)c2c(C)oc3c2C(=O)C(=O)c2ccccc2-3)cc1 was read as Apaf1 activ inactive.
Screening C#CCOCCOCCOCCNc1nc(N2CCOCC2)nc(N2CCN(C(=O)[C@H](CCCCN)n3cc(CN)nn3)CC2)n1 returned Apaf1 activ inactive.
Screening CCOC(=O)C1=C(C)Nc2nc(SCC)nn2C1c1ccc(OC)cc1 (centres undefined) returned Apaf1 activ -55.6, Rh110 interf act inactive and Apaf-1 act conf2 inactive.
For NS(=O)(=O)c1ccc(N=Nc2c[nH]c(=O)c(O)c2)cc1 the results were Apaf1 activ inactive.
Screening CC(=O)c1ccc(NC(=O)c2noc(C(C)C)c2[N+](=O)[O-])cc1 returned Apaf1 activ -127.1, Rh110 interf act inactive and Apaf-1 act conf2 inactive.
Screening Cc1cc(Cl)ccc1NC(=O)c1ccc2c(c1)CCN2S(C)(=O)=O returned Apaf1 activ -170, Rh110 interf act inactive and Apaf-1 act conf2 inactive.
CN1C(=O)CC(Nc2cccc3cccc(N)c23)C1=O (centres undefined) was read as Apaf1 activ inactive.
Screening O=C(Nc1ccccc1)N1CCC(C(=O)N2CCN(S(=O)(=O)c3cccc(F)c3)CC2)CC1 returned Apaf1 activ -51, Rh110 interf act inactive and Apaf-1 act conf2 inactive.
`CCOC(=O)C1CCN(C(=O)Nc2ccc3nc(-c4ccco4)c(-c4ccco4)nc3c2)CC1` gave Apaf1 activ inactive.
`COc1cc2c(cc1OC)C1=C(C#N)CCC(=O)N1CC2` gave Apaf1 activ inactive.
`Cc1c(/C=N/Nc2nc3ccccc3[nH]2)c2ccccc2n1C` gave Apaf1 activ inactive.
`CCCCc1oc2ccccc2c1C(=O)c1cc(I)c(OCCN(CC)CC)c(I)c1` gave Apaf1 activ inactive.
`COc1ccc2nc3cccc(OC)c3nc2c1` gave Apaf1 activ inactive.
For CN(C)CCCNC(=S)NCC(c1ccc(Cl)cc1Cl)c1c[nH]c2ccccc12 (centres undefined) the results were Apaf1 activ inactive.
For COc1cccc(NC(=O)C2CCCO2)c1 (centres undefined) the results were Apaf1 activ -114, Rh110 interf act inactive and Apaf-1 act conf2 inactive.
Screening O=C(CSc1c[nH]c2ccccc12)N1CCOCC1 returned Apaf1 activ -42, Rh110 interf act inactive and Apaf-1 act conf2 inactive.
C1=CC2c3ccccc3NC(c3ccncc3)C2C1 (centres undefined) was read as Apaf1 activ inactive.
Screening COc1cc(O)c(NC(C)=O)c2nonc12 returned Apaf1 activ inactive.
Screening NC(=O)CSc1nc2c(sc3ccccc32)c(=O)n1CCCN1CCOCC1 returned Apaf1 activ -236, Rh110 interf act inactive and Apaf-1 act conf2 inactive.
`C/C(=N\NC(=O)c1nnn(-c2nonc2N)c1-c1cccs1)c1ccc(C)cc1` gave Apaf1 activ -43.8, Rh110 interf act inactive and Apaf-1 act conf2 inactive.
`CCCC(=O)N1c2ccccc2[C@@H](N(C(C)=O)c2ccccc2)C[C@H]1C` gave Apaf1 activ -55.4, Rh110 interf act inactive and Apaf-1 act conf2 inactive.
`Cc1[nH]n(-c2ccccc2)c(=O)c1/C=N/N(C)c1ccccc1` gave Apaf1 activ inactive.
For CCN1CCN(Cc2ccc(NC(=O)c3cc(NC(=O)c4cncc(-c5cccs5)c4)cc(OC)c3)cc2C(F)(F)F)CC1 the results were Apaf1 activ inactive.
Screening Cc1coc2c1C(=O)C(=O)c1c-2ccc2c(C)cccc12 returned Apaf1 activ inactive.
`C#CCOCCOCCOCCNc1nc(N2CCN(C(=O)[C@H](Cc3ccc(O)cc3)n3cc([C@@H](N)C(C)CC)nn3)CC2)nc(N2CCN(C(=O)[C@H](Cc3cc4ccccc4[nH]3)n3cc([C@@H](N)CC(C)C)nn3)CC2)n1` (some centres undefined) gave Apaf1 activ inactive.
`CC(C)(C)c1ccc(/C=C(\C#N)C(=O)Nc2ccccn2)cc1` gave Apaf1 activ -186, Rh110 interf act inactive and Apaf-1 act conf2 inactive.
`Cc1noc(C)c1C(=O)Nc1ccc(F)cc1F` gave Apaf1 activ -70.9, Rh110 interf act inactive and Apaf-1 act conf2 inactive.
Screening Cc1[nH][nH]c(=O)c1C(c1ccc(-c2ccc(Cl)c(Cl)c2)o1)c1c(C)[nH][nH]c1=O returned Apaf1 activ inactive.
For CCCCCCCCCCOC(=O)Cn1c(COc2ccccc2)[n+](C)c2ccccc21 the results were Apaf1 activ inactive.
For COc1ccc(-n2c(NC(=O)c3ccco3)c(C#N)c3nc4ccccc4nc32)cc1 the results were Apaf1 activ inactive.
Screening O=C(NCCO)c1ccc2nc(-c3ccco3)c(-c3ccco3)nc2c1 returned Apaf1 activ inactive.
Screening COc1ccccc1OCCNC(=O)c1cccc(S(=O)(=O)N2CCN(Cc3ccccc3)CC2)c1 returned Apaf1 activ inactive.
COc1ccc2c(c1)Cc1sc(NC(=O)c3cccnc3)nc1-2 was read as Apaf1 activ inactive.
O=CNn1cnc2c(oc3nc(-c4ccccc4)cc(-c4ccco4)c32)c1=O was read as Apaf1 activ -116.3, Rh110 interf act inactive and Apaf-1 act conf2 inactive.
For Cc1ccc(-c2csc(NC(=O)C3=NN(C4CCS(=O)(=O)C4)C(=O)CC3)n2)cc1 (centres undefined) the results were Apaf1 activ -58.0, Rh110 interf act inactive and Apaf-1 act conf2 inactive.
For CCOc1ccc(/C=C/[N+](=O)[O-])c2ccccc12 the results were Apaf1 activ inactive.
`CCc1cc2c(nc1CC)CCN(CC/C(C)=N/OC[C@H]1O[C@H](c3ccccc3)C=C[C@@H]1Oc1ccc(OC)cc1)C2` gave Apaf1 activ inactive.
Screening CCC(C)Sc1ccc(-c2nc3ccc(C)cn3c2NC2CCCCC2)cc1 (centres undefined) returned Apaf1 activ inactive.
Screening CCN1/C(=C/C=C/C=C/c2sc3ccccc3[n+]2CC)Sc2ccccc21 returned Apaf1 activ inactive.
Screening Cn1c(SCC(=O)NNC(=O)c2ccccc2)nnc1C(F)(F)F returned Apaf1 activ -97, Rh110 interf act inactive and Apaf-1 act conf2 inactive.
